Laboratory results as given in ChEMBL document CHEMBL4138188, “Eurycomalactone Inhibits Expression of Endothelial Adhesion Molecules at a Post-Transcriptional Level” (J Nat Prod, 2017).
Calls of active or inactive are those of the source. The calls are words filed in the database; no cut-off is given here.

How the values were obtained:
[1] = organism: Homo sapiens; experiment: Inhibition of NF-kappaB in HUVECtert assessed as reduction in TNFalpha-induced VCAM-1 mRNA expression level at 35 uM pretreated for 30 mins followed by TNFalpha stimulation measured after 4 hrs by qRT-PCR analysis
[2] = organism: Homo sapiens; experiment: Inhibition of de novo protein synthesis in HUVECtert at 1 to 35 uM after 30 mins by Click-iT OPP/Alexa fluor 488 picolyl azide reagent based confocal fluorescence microscopy; format: functional
In short: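 Cells on gelatin coverslips (24 h) exposed 30 min to agent (2 or 5 μM; cycloheximide 1, 3.5, 35 μM) or 0.1% DMSO, then 20 μM OPP for 30 min; formaldehyde fixation, Triton permeabilisation, Alexa 488 picolyl azide click reaction 30 min, nuclear counterstain; confocal imaging at 10×, constant gain and exposure.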

[3] = organism: Homo sapiens; experiment: Reduction in cyclin D1 level in HUVECtert at 1 uM by Western blot analysis; format: functional; settings: TDE = time-dependent effect
In short: (§1)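 HUVECtert treated with 1 μM cycloheximide, 2 μM agent, vehicle, or left untreated for a time course; cyclin D1 or survivin by Western blot, actin loading control; means ± SD of three blots, one-way ANOVA/Dunnett versus untreated.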

[4] = organism: Homo sapiens; experiment: Inhibition of NF-kappaB in HUVECtert assessed as reduction in TNFalpha-induced ICAM-1 mRNA expression level at 35 uM pretreated for 30 mins followed by TNFalpha stimulation measured after 4 hrs by qRT-PCR analysis
[5] = organism: Homo sapiens; experiment: Reduction in p53 level in HUVECtert at 1 uM after 8 hrs by Western blot analysis; format: functional
[6] = organism: Homo sapiens; experiment: Inhibition of NF-kappaB in HUVECtert assessed as reduction in TNFalpha-induced E-selectin mRNA expression level at 35 uM pretreated for 30 mins followed by TNFalpha stimulation measured after 2 hrs by qRT-PCR analysis
[7] = organism: Homo sapiens; experiment: Inhibition of de novo protein synthesis in HUVECtert at 1 to 35 uM after 30 mins by Click-iT OPP/Alexa fluor 488 picolyl azide reagent based flow cytometry; format: functional
In short: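 HUVECtert (1 × 10^6 cells in tubes) exposed 30 min to agent (2 or 5 μM; cycloheximide 1−35 μM) or vehicle, then 20 μM OPP 30 min; fixed, permeabilised, Alexa 488 click-labelled in Tris buffer pH 7.4; FL-1 flow cytometry relative to control; n = 3, one-way ANOVA/Dunnett.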

[8] = organism: Homo sapiens; experiment: Reduction in cyclin A level in HUVECtert at 1 uM after 8 hrs by Western blot analysis; format: functional
[9] = organism: Homo sapiens; experiment: Inhibition of NF-kappaB in HUVECtert assessed as reduction in cyclin D1 mRNA expression level at 1 uM measured up to 240 mins by qRT-PCR analysis
In short: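 HUVECtert incubated without TNFα with 2 μM agent, 1 μM cycloheximide or 0.1% DMSO for 0.5−4 h; cyclin D1 mRNA by qRT-PCR, 2−ΔΔCt analysis.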

[10] = Inhibition of NF-kappaB in HUVECtert assessed as reduction in TNFalpha-induced VCAM-1 expression level pretreated for 30 mins followed by TNFalpha stimulation measured after 18 hrs by flow cytometry; set-up: species or system Homo sapiens
In short: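 FITC-antibody surface staining, flow cytometry; expression relative to TNFα-stimulated control. Parthenolide 10 μM as positive control; means ± SD, n = 3, one-way ANOVA/Dunnett versus vehicle.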

[11] = organism: Homo sapiens; experiment: Reduction in survivin level in HUVECtert at 1 uM by Western blot analysis; format: functional; settings: TDE = time-dependent effect; in short: as §1
[12] = organism: Homo sapiens; experiment: Inhibition of NF-kappaB in HUVECtert assessed as reduction in TNFalpha-induced VCAM-1 mRNA expression level at 10 uM pretreated for 30 mins followed by TNFalpha stimulation measured after 4 hrs by qRT-PCR analysis
In short: (§2)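 HUVECtert (immortalised HUVEC, used to passage 15), 0.5 × 10^6 cells grown 48 h on gelatin-coated dishes. Preincubated 30 min with compound or 0.1% DMSO vehicle, then TNFα 10 ng/mL for 2 h (E-selectin) or 4 h (VCAM-1, ICAM-1). After RNA isolation and cDNA synthesis, mRNA was quantified by qRT-PCR using the 2−ΔΔCt method. Means ± SD, n = 3.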

[13] = organism: Homo sapiens; experiment: Inhibition of NF-kappaB in HUVECtert assessed as reduction in TNFalpha-induced E-selectin mRNA expression level at 10 uM pretreated for 30 mins followed by TNFalpha stimulation measured after 2 hrs by qRT-PCR analysis; in short: as §2
[14] = organism: Homo sapiens; experiment: Inhibition of NF-kappaB in HUVECtert assessed as reduction in TNFalpha-induced ICAM-1 mRNA expression level at 10 uM pretreated for 30 mins followed by TNFalpha stimulation measured after 4 hrs by qRT-PCR analysis; in short: as §2

## C[C@@H]1C[C@@H]([C@H](O)CC2CC(=O)NC(=O)C2)C(=O)[C@@H](C)C1 [CYCLOHEXIMIDE]
[1]
  inhibition: Active
[2]
  inhibition: Active
[3]
  Activity: Tde
[4]
  inhibition: inactive
[5]
  Activity: inactive
[6]
  inhibition: inactive
[7]
  inhibition: Active
[8]
  Activity: inactive
[9]
  inhibition: inactive
[10]
  IC50: 300 nM
[11]
  Activity: Tde

## C=C1C(=O)O[C@@H]2C3O[C@]3(C)CC/C=C(\C)CC[C@@H]12 (some centres undefined)
[12]
  inhibition: Active
[13]
  inhibition: Active
[14]
  inhibition: Active
